Assay results published in article PMC3954503 (Journal of Medicinal Chemistry, 2014).
Like-named read-outs stand apart in the source and are kept apart here. Blank lines part the entries; values can stand above or below the compound they belong to.

Legend:
[1] = tested on: HIV-1 FSS RNA upper stem-loop; experiment: SPR binding to immobilized HIV-1 FSS RNA upper stem-loop; settings: for increased affinity over 2 and 3 / weaker binding / decrease in affinity relative to dimers 4 and 5: SPR KD ratio
Summary of the method: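 Streptavidin (about 2000 RU) on a CM5 chip; 5′-biotin HIV-1 FSS RNA (500 nM) captured once at about 300 RU and once at about 1200 RU, against a biotin-blocked reference cell. Compound series run in (a) HBS pH 7.4 at 60 μL/min or (b) HEPES/NaCl/MgCl2/Tween-20 at 50 μL/min, each injection at least twice. For (a), ≥5 sensorgrams globally fit to a 1:1 Langmuir model; for (b), individual fits; ka, kd, KD derived.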

tRNA = settings: previously found; cited from earlier work
[2] = tested on: pseudotyped HIV-1 virions; experiment: Single-round infectivity assay with pseudotyped HIV-1; type: cell-based
[3] = tested on: HIV-1 FSS RNA upper stem-loop; settings: conditions (a) HBS buffer; ref [35]; cited from earlier work
[4] = tested on: pDualHIV(0) transfected HEK 293FT cells; experiment: Dual-luciferase control assay, pDualHIV; type: cell-based, human
Summary of the method: (§1)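 HEK 293FT cells plated at 1.5 × 10^4 cells/well 6 h before transfection, in DMEM with 10% FBS. Transfected with 0.2 μg reporter plasmid (lipofectamine 2000). At 5 h, test compound (0–50 μM) added in triplicate for 36 h at 37 °C. Cells PBS-washed and lysed; Rluc and Fluc read by dual-luciferase assay. Fluc/Rluc ratio expressed relative to untreated cells, set to 100%.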

[5] = tested on: Gag:Gag-Pol ratio in pseudotyped virions; experiment: Western blot of isolated viral particles for RT and p24; type: cell-based, HIV-1; settings: for RT in unprocessed Gag-Pol (p160) relative to mature RT (p66 + p51) / amount of RT relative to capsid protein p24: Western blot of viral particles; for amount of RT relative to capsid protein p24: as a function of added compound
Summary of the method: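 HEK293T producer cells co-transfected with env-deleted, GFP-carrying HIV-1NL4–3 proviral vector and VSV-G vector (1:0.5, Fugene HD). Test compound added 4 h post-transfection; virions collected from media at 24 h through a 0.45-μm filter. Equal p24-ELISA loads were pelleted through a 20% sucrose cushion at 100,000g, then Western blotted for RT and p24.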

HTLV-2 FSS RNA = experiment: SPR binding to HTLV-2 FSS RNA; settings: concentrations up to 3 μM; HBS buffer
Summary of the method: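 SPR on a CM5 chip with about 2000 RU streptavidin, immobilized by EDC/NHS. 5′-Biotin HTLV-2 FSS RNA (500 nM) captured to about 300–1200 RU; the biotin-blocked flow cell served as reference. Test compound flowed at varying concentrations in HBS (0.01 M HEPES, 0.150 M NaCl, pH 7.4) at 60 μL/min. Each concentration injected at least twice; sensorgrams reference-subtracted and blank-corrected.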

HEK 293FT cells [6] = experiment: WST-1 cell viability assay; type: cell-based, human; settings: 24 h
Summary of the method: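 HEK 293FT cells grown to 80% confluence in 96-well plates (DMEM, 10% FBS, 37 °C). Test compound (up to 0.5 mM) or sterile water control added in triplicate for 24 h at 37 °C. Premix WST-1 reagent then added for 2 h at 37 °C. Absorbance at 450 minus 690 nm, blank-corrected, plotted against concentration; mean of three with SD.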

HEK 293FT cells [7] = experiment: Cell permeation by fluorescence microscopy; type: cell-based, human; settings: HEK 293FT, 50, 100, 200, and 500 μM for 12 h
Summary of the method: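 HEK 293FT cells grown to 80% confluence at 37 °C, 5% CO2, in DMEM with 10% FBS and 1% penicillin-streptomycin. Cells exposed to test compound for 12 h (methods give 50 μM; the text lists 50–500 μM). Washed twice with PBS to remove surface-bound compound, then imaged in buffer by fluorescence microscopy with 358-nm excitation and 460-nm emission filters.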

HIV-1 FSS DNA = experiment: Fluorescence titration with HIV-1 FSS DNA; type: binding; settings: by fluorescence
Summary of the method: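 Fluorescence titration in 20 mM HEPES, 150 mM NaCl, with test compound at 1 μM. HIV-1 FSS RNA (10 μM stock) or FSS DNA (40 μM stock) titrated in. Each addition mixed, then 10 min to equilibrate. Benzo[g]quinoline fluorescence quenching read three times, 1 min apart, and corrected for dilution to give KD. Selectivity compares the FSS RNA and FSS DNA KDs.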

[8] = tested on: HIV-1 FSS-dependent −1 frameshifting in HEK 293FT cells; experiment: Dual-luciferase frameshift assay, pDualHIV; type: cell-based, human; settings: pDualHIV(−1)
Summary of the method: as §1

HIV-1 FSS RNA = settings: read-out: KD for HIV-1 FSS; ref [31]; cited from earlier work
[9] = conditions (a) HBS buffer (0.01 M HEPES, 0.150 M NaCl, pH = 7.4), global fit
[10] = conditions (b) 20 mM HEPES, 150 mM NaCl, 5 mM MgCl2, 0.005% Tween-20

Compound: CCc1nc2ccccc2cc1C(=O)N[C@@H](C/C=C/C[C@H](NC(=O)c1cc2ccccc2nc1CC)C(=O)N1CCC[C@H]1C(=O)N[C@@H](Cc1ccccc1)C(=O)NCCCN)C(=O)N1CCC[C@H]1C(=O)N[C@@H](Cc1ccccc1)C(=O)NCCCN [Compound 3]
affinity for tRNA (tRNA): no measurable affinity
activity in pseudotyped HIV-1 assay ([2]; preliminary experiments (data not shown)): no activity
association rate, ka [3]: 1.62 × 10^3 M^–1s^-1
dissociation rate kd [3]: 7.5 × 10^–3 s^–1

Compound: CCc1nc2cc3ccccc3cc2cc1C(=O)N[C@@H](C/C=C\C[C@H](NC(=O)c1cc2cc3ccccc3cc2nc1CC)C(=O)N1CCC[C@H]1C(=O)N[C@@H](Cc1ccccc1)C(=O)NCCCN)C(=O)N1CCC[C@H]1C(=O)N[C@@H](Cc1ccccc1)C(=O)NCCCN [Compound 4]
change in Fluc to Rluc ratio relative to untreated cells [4]: No change
lower concentration than RG501 for roughly equivalent increase in RT [5]: 37.5 fold
RT in unprocessed Gag-Pol (p160) relative to mature RT (p66 + p51) [5]: increased significantly
amount of RT relative to capsid protein p24 [5]: increasing amounts of RT
increased affinity over 2 and 3 [1]: approximately 50 fold
association rate, ka [1, 9]: (4.25 ± 0.22) × 10^4 M^–1s^-1
dissociation rate kd [1, 9]: (4.11 ± 0.02) × 10^–3 s^–1
association rate, ka [1, 10]: (2.17 ± 0.77) × 10^4 M^–1s^-1
dissociation rate kd [1, 10]: (1.35 ± 0.03) × 10^–3 s^–1
Kd ([1]; read-out: affinity (KD) for HIV-1 FSS by SPR, HBS buffer): 89 nM
binding to HTLV-2 FSS by SPR (HTLV-2 FSS RNA): no binding was observed
concentrations at which no significant toxicity occurred (HEK 293FT cells [6]): below 60 μM
cell penetration (internalization) (HEK 293FT cells [7]): internalized

Compound: CCc1nc2cc3ccccc3cc2cc1C(=O)N[C@@H](C/C=C/C[C@H](NC(=O)c1cc2cc3ccccc3cc2nc1CC)C(=O)N1CCC[C@H]1C(=O)N[C@@H](Cc1ccccc1)C(=O)NCCCN)C(=O)N1CCC[C@H]1C(=O)N[C@@H](Cc1ccccc1)C(=O)NCCCN [Compound 5]
selectivity for FSS RNA vs FSS DNA (HIV-1 FSS DNA): no selectivity
change in Fluc to Rluc ratio relative to untreated cells [4]: No change
lower concentration than RG501 for roughly equivalent increase in RT [5]: 37.5 fold
RT in unprocessed Gag-Pol (p160) relative to mature RT (p66 + p51) [5]: increased significantly
amount of RT relative to capsid protein p24 [5]: increasing amounts of RT
increased affinity over 2 and 3 [1]: approximately 50 fold
association rate, ka [1, 9]: (3.99 ± 0.37) × 10^4 M^–1s^-1
dissociation rate kd [1, 9]: (3.75 ± 0.12) × 10^–3 s^–1
association rate, ka [1, 10]: (3.68 ± 1.45) × 10^4 M^–1s^-1
dissociation rate kd [1, 10]: (3.46 ± 2.05) × 10^–3 s^–1
binding to HTLV-2 FSS by SPR (HTLV-2 FSS RNA): no binding was observed
concentrations at which no significant toxicity occurred (HEK 293FT cells [6]): below 60 μM
cell penetration (internalization) (HEK 293FT cells [7]): internalized

Compound: NCCCNC(=O)[C@H](Cc1ccccc1)NC(=O)[C@@H]1CCCN1C(=O)[C@@H](N)C/C=C/C[C@H](N)C(=O)N1CCC[C@H]1C(=O)N[C@@H](Cc1ccccc1)C(=O)NCCCN [Compound 10]
increase in Fluc to Rluc ratio (−1 PRF) ([8]; at 50 μM, 36 h): no significant effect
binding to HIV-1 FSS RNA by SPR (qualitative) [1]: completely abrogated binding
association rate, ka ([1]; conditions a, b (both buffers)): none obsd
dissociation constant, KD ([1]; conditions a, b (both buffers)): none obsd
dissociation rate kd ([1]; conditions a, b (both buffers)): none obsd
decrease in infectivity ([2]; 40 μM, producer cells treated): modest decrease

Compound: COc1cccc2c1C(=O)c1c(O)c3c(c(O)c1C2=O)C[C@@](O)(C(=O)CO)C[C@@H]3O[C@H]1C[C@H](N)[C@H](O)[C@H](C)O1 [Doxorubicin]
Kd (HIV-1 FSS RNA): 2800 nM

The next lines start with results.

binding to HIV-1 FSS RNA by SPR (qualitative) [1]: No binding was observed
Compound: 2-ethyl benzo[g]quinoline carboxylic acid

weaker binding / decrease in affinity relative to dimers 4 and 5 [1]: 200 fold
association rate, ka [1, 9]: (1.16 ± 0.06) × 10^3 M^–1s^-1
dissociation rate kd [1, 9]: (2.25 ± 0.01) × 10^–2 s^–1
Compound: C=CC[C@H](NC(=O)c1cc2cc3ccccc3cc2nc1CC)C(=O)N1CCC[C@H]1C(=O)N[C@@H](Cc1ccccc1)C(=O)NCCCN [Compound 6]

weaker binding / decrease in affinity relative to dimers 4 and 5 [1]: approximately 200 fold
association rate, ka [1, 9]: (4.58 ± 1.27) × 10^3 M^–1s^-1
dissociation rate kd [1, 9]: (1.21 ± 0.00) × 10^–2 s^–1
Compound: CCc1nc2cc3ccccc3cc2cc1C(=O)N[C@@H](C/C=C\C[C@H](N)C(=O)N1CCC[C@H]1C(=O)N[C@@H](Cc1ccccc1)C(=O)NCCCN)C(=O)N1CCC[C@H]1C(=O)N[C@@H](Cc1ccccc1)C(=O)NCCCN [Compound 7]

weaker binding / decrease in affinity relative to dimers 4 and 5 [1]: 30 fold
association rate, ka [1, 9]: (7.71 ± 4.9) × 10^3 M^–1s^-1
dissociation rate kd [1, 9]: (1.63 ± 1.12) × 10^–1 s^–1
Compound: CCc1nc2cc3ccccc3cc2cc1C(=O)N[C@@H](C/C=C/C[C@H](N)C(=O)N1CCC[C@H]1C(=O)N[C@@H](Cc1ccccc1)C(=O)NCCCN)C(=O)N1CCC[C@H]1C(=O)N[C@@H](Cc1ccccc1)C(=O)NCCCN [Compound 8]

weaker binding / decrease in affinity relative to dimers 4 and 5 [1]: ~7 fold
association rate, ka [1, 9]: (1.07 ± 0.07) × 10^4 M^–1s^-1
dissociation rate kd [1, 9]: (7.92 ± 0.53) × 10^–3 s^–1
binding to HTLV-2 FSS by SPR (HTLV-2 FSS RNA): no binding was observed
cell penetration (internalization) (HEK 293FT cells [7]): internalized
Compound: CCc1nc2cc3ccccc3cc2cc1C(=O)N[C@@H](CSSC[C@H](NC(=O)c1cc2cc3ccccc3cc2nc1CC)C(=O)N1CCC[C@H]1C(=O)N[C@@H](Cc1ccccc1)C(=O)NCCCN)C(=O)N1CCC[C@H]1C(=O)N[C@@H](Cc1ccccc1)C(=O)NCCCN [Compound 11]
stimulation of HIV-1 frameshifting ([8]; concentrations above 10 µM not examined): approximately 25%
concentrations at which compound proved toxic (HEK 293FT cells [6]): above 10 μM
